These results are taken from PubChem BioAssay AID588731 (Vanderbilt Specialized Chemistry Center, 2011).

Active and inactive are the calls of the source.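 The calls were made as follows: active = compounds shifting agonist potency at least twofold either way, or pushing peak agonist response below 75% or above 125%; inactive = the rest.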

The target in this assay is Metabotropic glutamate receptor 7 (Rattus norvegicus) (UniProt P35400). Briefly: rat mGlu7 allosteric modulation, L-AP4 curve shift, profiling panel, selectivity assay for mGlu5 PAM project, thallium flux, HEK/GIRK cells (AID 588731). Conditions: L-AP4 CRC shift, at 10 µM; for Emax: measured here: L-AP4 max response with compound. A digest of the protocol: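 Material: HEK cells with GIRK channels expressing rat mGlu7 receptor. Probe or stimulus: L-AP4 concentration-response curve. Compound dosing: single test compound concentration of 10 µM final. Incubation: dye loading 45 min at 37 °C, L-AP4 addition at 142 s. Signal: GIRK thallium flux fluorescence. Evaluation: agonist EC50 fold shift and %Emax.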
Chain of Metabotropic glutamate receptor 7 (Rattus norvegicus) (P35400 whole entry, looked up): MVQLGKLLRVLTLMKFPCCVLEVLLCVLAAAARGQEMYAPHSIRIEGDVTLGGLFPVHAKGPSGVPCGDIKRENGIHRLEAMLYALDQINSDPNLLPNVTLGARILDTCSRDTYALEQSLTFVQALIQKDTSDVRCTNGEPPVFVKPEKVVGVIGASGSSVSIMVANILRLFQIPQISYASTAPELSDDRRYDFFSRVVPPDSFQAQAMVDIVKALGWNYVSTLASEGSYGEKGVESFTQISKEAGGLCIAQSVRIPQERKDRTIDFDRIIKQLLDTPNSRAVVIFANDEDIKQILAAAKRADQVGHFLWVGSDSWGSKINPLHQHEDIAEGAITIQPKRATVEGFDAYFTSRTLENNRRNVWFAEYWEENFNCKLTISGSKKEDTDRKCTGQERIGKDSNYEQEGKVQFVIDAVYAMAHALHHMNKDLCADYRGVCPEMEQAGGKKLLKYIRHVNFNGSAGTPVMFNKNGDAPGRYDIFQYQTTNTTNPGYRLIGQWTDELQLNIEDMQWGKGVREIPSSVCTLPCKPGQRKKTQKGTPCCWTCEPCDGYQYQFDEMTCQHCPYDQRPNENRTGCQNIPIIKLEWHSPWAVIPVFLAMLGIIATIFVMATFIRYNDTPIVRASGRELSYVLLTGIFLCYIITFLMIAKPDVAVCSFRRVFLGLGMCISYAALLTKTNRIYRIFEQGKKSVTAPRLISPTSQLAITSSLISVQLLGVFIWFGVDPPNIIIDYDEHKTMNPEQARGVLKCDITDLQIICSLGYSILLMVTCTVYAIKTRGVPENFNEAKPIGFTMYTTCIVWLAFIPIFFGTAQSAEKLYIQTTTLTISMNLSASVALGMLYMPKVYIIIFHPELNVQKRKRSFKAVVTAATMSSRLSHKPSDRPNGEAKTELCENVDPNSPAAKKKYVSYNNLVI

The Emax is the greatest response seen or fitted, relative to the assay's reference. `CC1(NC(=O)c2ccc(C#Cc3cccc(F)c3)cn2)COC1`: the fold shift is 0.77 (inactive) and the maximum response (Emax) came to 92.3%.
Take `C[C@@H](NC(=O)c1ccc(C#Cc2cccc(F)c2)cn1)C(C)(C)O`: the fold shift is 1.04 (inactive) and the Emax is 92%.
